# Measured values taken from PubChem BioAssay.
# Calls of active or inactive are those of the source.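 The calls were made as follows, unless noted: active = viability at or below 30% in both replicate assays; inconclusive = viability at or below 30% in just one of the two assays; inactive = the rest.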
# Key:
# [1] = HUVEC growth inhibition – cell-based, human, primary screen (AID 575); conditions: HUVEC proliferation, CellTiter-Glo luminescence, 72 h; at 10 µM; stronger effect = lower value;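 also: 100% = median of untreated cell wells with 0.1% DMSO on each plate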
# How it was run: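 Assay system: Primary human umbilical vein endothelial cells | Quantity: 1250 cells per well | Medium: Supplemented EBM, 2% fetal bovine serum | Detection: CellTiter-Glo luminescence measuring cellular ATP | Read-out: % viability vs DMSO wells | Plate: Collagen-coated 384-well format | Times: 72 h exposure, 37 °C, 5% CO2, 30 min RT equilibration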
# [2] = H69AR cell proliferation blockers – human, duplicate replicates, primary screen (AID 580;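 active = viability at or under a set limit in both replicates, limit being median viability minus 3 SD, cut at about 48% in these data, passing the limit was not always enough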;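 also: 100% = mean luminescence of untreated wells and 0% = no signal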); conditions: H69AR lung tumor cells viability, ATP luminescence, 72 h; at 10 µM; stronger effect = lower value
# [3] = MRP1 drug-resistance reversers in H69AR cells – cell-based, doxorubicin co-treatment, pilot screen (AID 601;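 active = viability loss from added drug above about 55%, and viability with drug at most 40%, in both replicates, limit read from the data, passing the limit was not always enough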); conditions: CellTiter-Glo, 72 h, at 10 µM; for differential viability (reversal): stronger effect = higher value
# [4] = yeast transport mutant growth inhibition pilot in 384-well plates, post-Golgi transport modulator project (AID 636; in the data active = inhibition above about 31%); conditions: absorbance 615 nm, about 18 h, stronger effect = higher value
# [5] = growth suppression of yeast trafficking mutant, preliminary HTS, modulators of trafficking downstream of Golgi apparatus project, 1536-format plate, OD 615 nm (AID 637; in the data active = inhibition above about 30%); conditions: yeast transport mutant growth, absorbance 615 nm, 18 h; stronger effect = higher value
# [6] = H69AR cells + 2 uM doxorubicin, measured here: viability with 2 uM doxorubicin, stronger effect = lower value
# [7] = H69AR cells, compound alone cytotoxicity
Compound,viability [1],viability [2],differential viability (reversal) ([3]; H69AR cells + 2 uM doxorubicin),"viability [3, 6]","viability [3, 7]",inhibition [4],inhibition [5]
CCOC(=O)C1CCCN(C(=O)CNS(=O)(=O)c2ccc(Br)s2)C1 (stereo unspecified),108% (inactive),95.7% (inactive),17.7% (inactive),78%,95.7%,-6.71% (inactive),4.13% (inactive)
CC(C)c1ccc(NC(=O)C2CC(=O)N(C(C)C)C2)cc1 (stereo unspecified),89.2% (inactive),90.8% (inactive),3.6% (inactive),87.3%,90.8%,-2.34% (inactive),-2.86% (inactive)
CCCOc1ccc(S(=O)(=O)NCCCN2CCOCC2)c2ccccc12,83.2% (inactive),90% (inactive),7.43% (inactive),82.6%,90%,-6.13% (inactive),4.6% (inactive)
C=CCn1c(SCC(=O)NCC2CCCO2)nnc1C1CCCCC1 (stereo unspecified),104% (inactive),97.5% (inactive),9.64% (inactive),87.8%,97.5%,-6.88% (inactive),-0.32% (inactive)
Nc1nc(-c2ccccc2)cc(C(F)(F)F)n1,95.4% (inactive),103% (inactive),8.53% (inactive),94.1%,103%,-3.51% (inactive),1.27% (inactive)
CCc1ccc(CCC(=O)Nc2ccc(C)c(C)c2)o1,102% (inactive),95.1% (inactive),7.16% (inactive),87.9%,95.1%,-8.4% (inactive),-3.65% (inactive)
CN(Cc1cnn(C)c1)C(=O)c1cc2ccccc2oc1=O,114% (inactive),103% (inactive),13.3% (inactive),89.9%,103%,-5.66% (inactive),2.06% (inactive)
COC(=O)Cn1cc(C(=O)c2cccs2)c2ccccc21,103% (inactive),96.4% (inactive),9.54% (inactive),86.9%,96.4%,-2.34% (inactive),1.43% (inactive)
O=C1c2ccccc2C(=O)N1CCC(=O)N1CCc2ccccc21,101% (inactive),87.3% (inactive),-5.43% (inactive),92.7%,87.3%,-4.53% (inactive),5.08% (inactive)
CC(C)(C)NC(=O)CN(C(=O)CS(=O)CC(=O)Nc1ccc(F)cc1)c1ccc(Cl)cc1 (stereo unspecified),95.2% (inactive),98.9% (inactive),10.3% (inactive),88.6%,98.9%,-4.53% (inactive),21.9% (inactive)
N#Cc1c(SCC(=O)N2CCOCC2)nsc1SCC(=O)N1CCOCC1,97.7% (inactive),97.2% (inactive),11.5% (inactive),85.7%,97.2%,-1.3% (inactive),-3.02% (inactive)
O=C(c1cccnc1)N1CCN(Cc2ccc3c(c2)OCO3)CC1,89.6% (inactive),95.8% (inactive),14.4% (inactive),81.4%,95.8%,-7.73% (inactive),1.75% (inactive)
C=CCn1c(=O)c(C(=O)Nc2ccccc2C(=O)OCC)c(O)c2ccccc21,84.3% (inactive),33% (active),-26.9% (inactive),60%,33%,-7.2% (inactive),6.83% (inactive)
CCc1nnc(NC(=O)CSc2nnc(Cc3ccccc3)n2-c2ccc(OC)cc2)s1,92.9% (inactive),84.6% (inactive),-6.38% (inactive),90.9%,84.6%,-5.79% (inactive),-0.63% (inactive)
COc1cccc(CC(NC(C)=O)C(=O)NC2CCN(c3c4c(nc5ncnn35)CCC4)CC2)c1 (stereo unspecified),90.4% (inactive),96.1% (inactive),8.17% (inactive),87.9%,96.1%,-6.18% (inactive),3.17% (inactive)
O=C(O)c1cccn2c(=O)c3ccccc3nc12,101% (inactive),95.8% (inactive),4.45% (inactive),91.4%,95.8%,-2.8% (inactive),-2.22% (inactive)
CCOC(=O)CSc1nnc(-c2ccc(Cl)cc2Cl)o1,105% (inactive),101% (inactive),3.39% (inactive),97.4%,101%,-5.07% (inactive),-0.16% (inactive)
O=S1(=O)C=C(Sc2nc3ccccc3s2)c2ccccc21,9.16% (active),1.38% (active),0.39% (inactive),0.99%,1.38%,37.3% (active),55.6% (active)
Cc1cccc2cc(C(c3nnnn3C(C)(C)C)N3CCN(C(=O)c4ccco4)CC3)c(=O)[nH]c12 (stereo unspecified),86.4% (inactive),79.3% (inactive),-3.69% (inactive),83%,79.3%,-6.32% (inactive),0% (inactive)

Compound,viability [1],viability [2],differential viability (reversal) ([3]; H69AR cells + 2 uM doxorubicin),"viability [3, 6]","viability [3, 7]",inhibition [4],inhibition [5]
CCCOc1cccc(C(=O)N(Cc2ccco2)C2CCS(=O)(=O)C2)c1 (stereo unspecified),98% (inactive),90.5% (inactive),0.72% (inactive),89.8%,90.5%,-3.6% (inactive),-7.94% (inactive)
O=C(c1noc2c1CCc1ccccc1-2)N1CCOCC1,95.6% (inactive),96.4% (inactive),6.12% (inactive),90.3%,96.4%,-0.13% (inactive),-2.86% (inactive)
Cn1c(Cc2cccs2)nnc1SCC(=O)N1CCc2ccccc21,94.1% (inactive),84.3% (inactive),-9.72% (inactive),94%,84.3%,-0.66% (inactive),-8.1% (inactive)
O=C(CSc1nnc(-c2ccccc2)o1)N1CCN(c2ccccc2)CC1,89.9% (inactive),98.3% (inactive),3.54% (inactive),94.8%,98.3%,-4.53% (inactive),1.75% (inactive)
O=C(c1ccncc1)N1CCN(C(=O)c2cccs2)CC1,103% (inactive),94.6% (inactive),5.42% (inactive),89.1%,94.6%,-1.73% (inactive),-2.38% (inactive)
O=C(Cn1nnc2c(cnn2-c2ccc(F)cc2)c1=O)c1ccccc1F,75.6% (inactive),81.2% (inactive),16.1% (inactive),65.1%,81.2%,-3.64% (inactive),-0.48% (inactive)
Cc1cccc(-n2ncc(C#N)c2N)c1,109% (inactive),104% (inactive),3.67% (inactive),100%,104%,-2.76% (inactive),-1.11% (inactive)
Cc1ccc(-n2c(-c3ccncc3)nnc2-c2cccs2)cc1,95.2% (inactive),79.9% (inactive),39.3% (inactive),40.6%,79.9%,-6.53% (inactive),9.37% (inactive)
COc1ccc(OC)c(N2Cc3cc(C)c(C)cc3C2)c1,114% (inactive),95.3% (inactive),6.88% (inactive),88.4%,95.3%,-6.97% (inactive),4.44% (inactive)
CCC(=O)c1ccc(OCC(=O)N2CCc3cc(OC)c(OC)cc3C2)cc1,101% (inactive),82.9% (inactive),-11.2% (inactive),94.1%,82.9%,-2.34% (inactive),-4.6% (inactive)
CCOC(=O)c1sc(NS(=O)(=O)c2ccc(NC(C)=O)cc2)nc1C,112% (inactive),96% (inactive),7.92% (inactive),88.1%,96%,-1.97% (inactive),2.22% (inactive)
NC(=O)c1sc2nc3c(c(-c4ccco4)c2c1N)CCC3,75.7% (inactive),81.4% (inactive),-16.8% (inactive),98.2%,81.4%,-5.47% (inactive),-8.57% (inactive)
O=C(c1ccc(CNS(=O)(=O)c2cccc(C(F)(F)F)c2)cc1)N1CCOCC1,102% (inactive),92.9% (inactive),12% (inactive),80.9%,92.9%,-8.67% (inactive),1.43% (inactive)
COc1ccccc1NC1=NC2(CCCC2)N=C(N)N1,91.3% (inactive),99.7% (inactive),8.79% (inactive),90.9%,99.7%,-2.6% (inactive),3.02% (inactive)
COC(=O)Cc1c(C)c2ccc(OCC(=O)N3CCOCC3)cc2oc1=O,107% (inactive),100% (inactive),12.4% (inactive),87.8%,100%,-4.67% (inactive),17% (inactive)
COc1ccccc1Cn1c(-c2ccco2)nc2nc3ccccc3nc21,52.5% (inactive),59.9% (inactive),7.3% (inactive),52.6%,59.9%,-6.93% (inactive),8.41% (inactive)
O=C(CN(c1ccc(F)cc1)S(=O)(=O)c1ccc2c(c1)OCCO2)NCC1CCCO1 (stereo unspecified),96.5% (inactive),100% (inactive),13.4% (inactive),87.1%,100%,-3.42% (inactive),2.54% (inactive)
Cn1c(=O)c2ncn(CC(=O)NCCOc3ccccc3)c2n(C)c1=O,108% (inactive),91.9% (inactive),7.6% (inactive),84.2%,91.9%,0.39% (inactive),5.71% (inactive)
CCN(CC(=O)Nc1c(C(=O)OC)[nH]c2ccccc12)c1ccc2c(c1)OCO2,67.8% (inactive),72% (inactive),-6.82% (inactive),78.8%,72%,-5.2% (inactive),-2.22% (inactive)
